# TRPC4 potent: allosteric potentiators of mouse TRPC4 channel. HEK293 TRPC4beta/mu-opioid, DAMGO EC20, Fluo-4 Ca2+ flux; active compounds read high. B-score at 10 µM. actives 0.42% (n = 310,000). AID 2227;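 active = B-score of calcium response area above 5 SD of library B-scores, with initial fluorescence ratio within 5 SD of library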;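 note: B-score of integrated fluorescence ratio over time as area under calcium response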
# TRPC6 inhibitor: mouse TRPC6 channel inhibition. HEK293-TRPC6, membrane potential dye, ACh-evoked depolarization; active compounds read low. B-score at 10 µM. actives 1.1% (n = 310,000);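 active = B-score under library mean minus 3 SD, initial fluorescence not abnormally high, positive integrated signal ratio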;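 note: B-score derived from integrated fluorescence ratio over the kinetic read; more negative B-score means stronger inhibition of depolarization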
# Target sequence (Q61143 whole entry, looked up): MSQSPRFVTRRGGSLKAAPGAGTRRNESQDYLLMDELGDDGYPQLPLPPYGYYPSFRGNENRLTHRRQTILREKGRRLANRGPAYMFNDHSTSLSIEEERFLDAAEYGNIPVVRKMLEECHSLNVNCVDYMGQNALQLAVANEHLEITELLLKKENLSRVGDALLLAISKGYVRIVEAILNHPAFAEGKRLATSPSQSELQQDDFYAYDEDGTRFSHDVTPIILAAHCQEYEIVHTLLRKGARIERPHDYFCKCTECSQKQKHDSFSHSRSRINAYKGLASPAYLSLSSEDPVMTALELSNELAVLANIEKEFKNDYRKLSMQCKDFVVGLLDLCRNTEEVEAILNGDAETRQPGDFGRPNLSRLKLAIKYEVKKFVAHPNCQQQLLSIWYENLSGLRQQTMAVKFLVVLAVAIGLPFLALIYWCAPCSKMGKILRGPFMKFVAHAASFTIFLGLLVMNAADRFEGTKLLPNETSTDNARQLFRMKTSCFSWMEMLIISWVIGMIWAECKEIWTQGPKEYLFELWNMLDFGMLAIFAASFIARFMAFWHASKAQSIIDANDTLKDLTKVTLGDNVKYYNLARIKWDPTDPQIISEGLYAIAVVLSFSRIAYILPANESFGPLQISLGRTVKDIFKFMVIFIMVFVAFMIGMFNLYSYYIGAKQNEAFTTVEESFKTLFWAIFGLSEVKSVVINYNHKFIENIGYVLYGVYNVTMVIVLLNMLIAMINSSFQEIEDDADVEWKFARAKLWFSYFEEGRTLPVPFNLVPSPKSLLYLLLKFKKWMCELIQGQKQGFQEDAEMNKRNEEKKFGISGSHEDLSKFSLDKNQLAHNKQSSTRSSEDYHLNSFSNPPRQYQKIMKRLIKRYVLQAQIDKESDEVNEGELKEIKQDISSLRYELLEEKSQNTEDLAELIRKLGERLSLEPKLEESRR
# TRPC6 act: mouse TRPC6 channel activation; HEK293-TRPC6 membrane potential dye fluorescence; active compounds read high; actives 0.13% (n = 310,000); B-score at 10 µM; Q61143;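 active = B-score of the integrated fluorescence ratio above library mean plus 3 SD, and starting fluorescence ratio within library mean plus 5 SD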;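 note: higher score means more depolarization so channel activation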
# TRPC4 agonist: TRPC4 (mouse) channel activation | Q9QUQ5 | HEK293 TRPC4beta/mu-opioid, Fluo4 calcium fluorescence; active compounds read high | B-score at 10 µM | actives 0.49% (n = 310,000);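 active = B-score above 5 SD of library B-scores, and initial fluorescence ratio not above library mean plus 5 SD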;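 note: positive B-score marks a calcium rise read as TRPC4 activation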
#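 Test system: HEK293 cells stably co-expressing mouse TRPC4beta and mu-opioid receptor | Schedule: Fluo4 dye loading 45 min at room temperature, 110 s recording | Measured by: Kinetic Fluo4 calcium fluorescence, 5 s baseline at 1 Hz | Evaluation: B score of integrated ratio | Controls: Buffer (low) and maximal DAMGO (high)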
# TRPC4 block: blocks the mouse TRPC4 cation channel; actives 0.39% (n = 300,000); HEK293 TRPC4beta/mu-opioid, DAMGO-evoked Fluo4 calcium flux; active compounds read low; B-score at 10 µM; AID 2247; Q9QUQ5;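 active = B-score over 3 SD under the library average, no early fluorescence shift, positive overall ratio signal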
#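 System: stable TRPC4beta/mu-opioid receptor HEK293 cells; Dosing: single-point compound dosing; Measured by: Fluo4 Ca2+ flux fluorescence; Read-out basis: per-well B score of integrated baseline-normalized Fluo4 ratio.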
# * = called active by the depositor; i = inactive; ! = repeats disagree. Most compounds without a hit are left out; they make up all but 2.3% or so of the library.
SMILES,TRPC4 potent,TRPC6 inhibitor,TRPC6 act,TRPC4 agonist,TRPC4 block
Cc1c(CCOC(=O)C23CC4CC(CC(C)(C4)C2)C3)sc[n+]1Cc1ccccc1,i,i,i,i,i
Cc1c(Cl)cccc1NC(=S)N1CCCN(Cc2ccc(F)cc2)C1,i,i,i,44*,i
CCCSc1nnc2n(-c3ccccc3OC)c(=O)c3c4c(sc3n12)CCC4,i,i,i,i,i
NC(=O)NC(=O)COC(=O)/C=C/c1cccc(Br)c1,i,i,i,i,i
CC(C)(C)c1ccc(C(=O)N2CCC(=O)N(C(COCc3ccccc3)Cc3ccccc3)CC2)cc1 (stereo not given),i,i,i,50*,i
CCCCN(CC)CCCNC(=O)c1ccc(CS(=O)(=O)c2ccccc2C)o1,i,i,i,68*,i
CC(=O)n1cc(N(C(=O)CCl)c2ccc([N+](=O)[O-])cc2)c2ccccc21,i,i,i,i,i
Cc1ccc(SCCNCc2ccco2)cc1,10*,i,i,i,i
CCc1ccc(C(=O)c2cnc3ccc(OC)cc3c2N2CCN(CC)CC2)cc1,i,i,i,230*,i
CCN(CC)CCCNC(=O)c1[nH]c2ccccc2c1Sc1ccc(Cl)cc1,i,i,i,i,i
CCCSc1nc(N)nc(-c2cccs2)c1C#N,i,i,i,i,-6*
S=C(NCc1ccco1)N1CCN(c2cccc(Cl)c2)CC1,i,i,i,i,-5*
Cc1nn(C(=O)c2cccnc2)c(C)c1Sc1ccccc1,i,i,i,i,-6*
COC(=O)c1ccc(C(=S)N2CCCCC2)cc1,i,i,i,i,i
CCSc1nc2ccccc2c(=O)n1CCc1ccc(OC)c(OC)c1,i,i,i,i,i
COC(=O)C1=C(C)N(Cc2ccccc2)C(=S)N[C@H]1c1ccccc1,i,i,i,i,-6*
O=C(COC(=O)c1ccc(O)cc1O)Nc1nnc(-c2ccccc2)o1,i,i,i,i,i
Cc1nc([N+](=O)[O-])c(C(=O)OCc2cccc(Br)c2)n1C,i,i,i,i,i
Cc1cc(Nc2cccc(Cl)c2)c2ccccc2n1,i,i,i,i,i
CCn1cc(CN2CCCC(C(=O)Nc3cccc(-c4cc5ccccc5[nH]4)c3)C2)c(C)n1 (stereo not given),i,i,i,i,i
COc1ccc(OC)c(S(=O)(=O)N2CCC(C(=O)NCc3ccc4c(c3)OCO4)CC2)c1,i,i,i,i,i
CN(C)C(CNC(=O)c1cccc(S(=O)(=O)N(C)C)c1)c1ccccc1 (stereo not given),i,i,i,109*,i
CCN1CCN(c2nc(N)c([N+](=O)[O-])c(Nc3ccc(C)c(C)c3)n2)CC1,29*,i,i,i,i
COc1ccc(Cl)cc1C(=O)NCC(c1ccco1)N(C)C (stereo not given),i,i,i,i,i
O=C(Nc1ccc(Oc2ccccc2)nc1)C1CCN(Cc2ccccc2)CC1,i,i,i,i,-6*
SMILES,TRPC4 potent,TRPC6 inhibitor,TRPC6 act,TRPC4 agonist,TRPC4 block
CC(=O)Nc1ccc(S(=O)(=O)N2CCN=C2SCc2ccc([N+](=O)[O-])cc2)cc1,i,i,i,i,i
O=C(CC1C(=O)NCCN1C(=O)Nc1ccccc1)Nc1cc(Cl)cc(Cl)c1 (stereo not given),16*,i,i,i,i
Cc1ccc(C)c(N2CCN(C(=O)C3CCCN(c4ncnc5c4nc4n5CCCCC4)C3)CC2)c1 (stereo not given),15*,i,i,i,i
CNC(=S)N1CCN(C(c2ccccc2)c2ccccc2)CC1,i,i,i,50*,-6*
Oc1ccc(C[C@H]2CNCCN2CC2CCCCC2)cc1,i,i,i,i,i
CCSc1nnc(NS(=O)(=O)c2ccc(C)cc2)s1,i,i,i,i,i
Cc1ccc(NC(=S)N2CCCN(Cc3ccc(F)cc3)C2)c(C)c1,i,i,i,60*,i
COc1ccc(NC(=O)Nc2ccc(C(C)C)cc2)cc1,i,i,i,i,-6*
CN(Cc1ccccc1)Cc1nc2c(c(=O)n(C)c(=O)n2C)n1Cc1ccc(F)cc1,i,i,i,i,i
CCc1cc2cc(OC)ccc2nc1SCC(=O)NNC(=O)c1ccco1,i,i,i,i,i
CCOc1[nH]n(-c2ccccc2)c(=O)c1C=Nc1ccc(F)cc1F,i,i,i,i,i
CCC1(C(=O)c2ccccc2)C(c2ccc([N+](=O)[O-])cc2)C1(C(=O)OC)C(=O)OC (stereo not given),i,i,i,i,-7*
Cc1cc2ccccn2c1C(=O)c1nc(NCc2ccco2)ncc1Cl,13*,i,i,i,i
CCOc1ccc(CNCCNC(=O)c2nonc2N)cc1,i,i,i,i,i
CC1(C)Cc2c(cnn2-c2cccc(F)c2)C(NC(=O)c2ccc(=O)[nH]n2)C1 (stereo not given),i,i,i,i,i
N#CC1=C(N)C(C#N)(C#N)C(c2ccc[nH]2)C2CCCC=C12 (stereo not given),i,i,i,i,i
CCOC(=O)c1nnn(-c2nc(N3CCCC3)nc(N3CCCC3)n2)c1-c1ccccc1,i,i,i,i,i
CCOC(=O)C1CCN(c2nc3cc(OC)ccc3cc2C#N)CC1,i,i,i,i,i
CCCCNC(=S)NNC(=O)c1cc(-c2ccncc2)nc2ccccc12,i,i,i,i,i
CC1CCN(CCOCCOc2ccccc2-c2ccccc2)CC1,i,i,i,i,-6*
CCOC(=O)C1(CC2CCCCO2)CCN(Cc2nc3ccccc3[nH]2)CC1 (stereo not given),i,i,i,115*,i
COC(=O)C1=C(C)N(Cc2ccccc2)C(=NCCc2ccccn2)N[C@H]1c1cccc(F)c1,i,i,i,88*,i
CCOC(=O)c1cnc2ccc(Br)cc2c1NCCCN1CCOCC1,i,i,i,i,i
Cc1[nH]c2ccccc2c1CN1CCN(c2ccccn2)CC1,i,i,i,i,i
Cc1cccc(C)c1N(CC(=O)NCc1ccccc1)C(=O)c1csnn1,i,i,i,i,i

# Bioassay records (PubChem BioAssay)
